From PubChem
Shown are actives, neighbours in structure and some others; about 3.5% of the full set was active somewhere.
MrgX1 ag: activates human MrgX1 receptor signaling. Q96LB2. MrgX1-HEK293 cells, Fluo-4 calcium fluorescence, agonist mode; stronger effect = higher value. B-score at 10 µM. 310,000 tested, 0.44% active. AID 588627;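 active = calcium response B-score plate-corrected fluorescence ratio at least 3 library SD, with starting fluorescence B-score inside 5 SD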
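Test system: Stable human MrgX1 HEK293 cell line | Schedule: Overnight plating before 1 h dye loading | Read-out basis: Baseline-normalised fluorescence change ratio, B-scored | Detection: Kinetic calcium dye fluorescence, Fluo-4 NW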
MrgX1 PAM: human MrgX1 positive allosteric modulation, primary screen. Q96LB2. MrgX1-HEK293, Fluo-4 calcium flux, FDSS; stronger effect = higher value. B-score at 10 µM. 310,000 tested, 0.63% active. AID 588675;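 active = plate-corrected calcium response at least 3 library SD above typical, normal starting fluorescence, not activating the receptor alone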;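 note: compound read alongside a low EC10 to EC30 dose of BAM8-22 agonist; peak minus trough fluorescence over baseline measured at the second addition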
MrgX1 antagonist: antagonists of human MrgX1 receptor; Q96LB2; MRGX1-HEK293 calcium flux, Fluo-4, BAM8-22 antagonism; stronger effect = lower value; B-score at 10 µM; 310,000 tested, 1.3% active; AID 588676;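 active = calcium-response B-score plate-corrected more than 3 library SD below zero, starting fluorescence within 5 deviations, no agonist response on first addition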;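 note: peak minus trough fluorescence over baseline after final BAM8-22 challenge near maximal dose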
RGS4 inh: inhibitors of human RGS4; 310,000 tested, 0.45% active; AID 463165; B-score at 10 µM; HEK293 M3R/RGS4 inducible, Fluo-4 calcium flux; stronger effect = higher value; triggered by carbachol at its EC20;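 active = B-score, a plate-corrected calcium signal, over three deviations above library mean, with baseline fluorescence within five deviations of library mean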;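 note: RGS4 expression induced by doxycycline in cells with stable M3 receptor; B-score is computed from the integrated fluorescence ratio over baseline after carbachol; higher B-score means a larger calcium signal and so more RGS4 inhibition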
Target sequence (P49798 whole entry, looked up): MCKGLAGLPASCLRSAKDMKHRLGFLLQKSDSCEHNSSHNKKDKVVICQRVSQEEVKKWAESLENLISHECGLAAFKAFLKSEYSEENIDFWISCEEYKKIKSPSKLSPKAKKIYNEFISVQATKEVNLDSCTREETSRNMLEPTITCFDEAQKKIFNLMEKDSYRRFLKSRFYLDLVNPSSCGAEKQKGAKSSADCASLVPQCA
RGS4 act: potentiators or activators of RGS4; B-score at 10 µM; 310,000 tested, 0.92% active; AID 463111; HEK293 M3R/inducible RGS4, carbachol calcium flux Fluo4; stronger effect = lower value;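 active = B-score of the integrated calcium signal more than 4 SD below the library mean, with starting fluorescence not abnormally high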;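 note: negative B-score means reduced calcium response which marks RGS4 activation or potentiation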
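Assay system: Inducible-RGS4 HEK293 cells carrying M3 receptor | Schedule: Compound preincubation 20 min at room temperature before agonist | Signal: Kinetic calcium fluorescence imaging with Fluo4-AM dye, 2 µM | Read-out basis: B score from integrated fluorescence ratio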
RGS4 inh valid: RGS4 inhibitor validation. 1,700 tested, 65% active. HEK293 M3R/RGS4, carbachol calcium Fluo-4 fluorescence; carbachol added at its EC20; 0 = buffer wells, 100 = carbachol control. shares compounds with RGS4 inh. calcium response, % at 10 µM;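 active = duplicate-averaged calcium response above the buffer-only control mean plus 5 SD of those controls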;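 note: integrated fluorescence ratio F max minus min over baseline F0; higher response in RGS4-induced cells means RGS4 inhibition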
M3R Ca ctr: non-induced cell nonspecific activity of RGS4 inhibitors; shares compounds with RGS4 inh; HEK293 M3R non-induced, carbachol calcium Fluo-4; submaximal (EC20) carbachol stimulus; buffer wells 0%, carbachol control wells 100%; activity (percent), % at 10 µM; 1,900 tested, 20% active; call rule not given here;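 note: RGS4 induction absent so cells express M3R without RGS4; higher means more calcium signal and flags a non-specific hit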
M3R basal Ca ctr: second counter-screen for RGS4 inhibitors: non-induced cells without carbachol; shares compounds with RGS4 inh; HEK293 M3R/RGS4 non-induced, Fluo-4 calcium, no carbachol; normalised: buffer wells 0%, carbachol wells 100%; calcium response (agonist-mode artifact), % at 10 µM; 1,900 tested, 22% active; AID 493001;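 active = duplicate-averaged calcium rise in uninduced cells above buffer wells' mean plus 5 SD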
* marks the source's active call; other numbers are inactive results; i = inactive; . = no result given.

SMILES | MrgX1 ag | MrgX1 PAM | MrgX1 antagonist | RGS4 inh | RGS4 act | RGS4 inh valid | M3R Ca ctr | M3R basal Ca ctr
O=C(NCc1cnn(-c2ccccc2)c1)C1CCC(=O)N(C2CC2)C1 (stereo not drawn) | i | i | i | i | i | . | . | .
O=C(c1ccc(COCC(F)(F)F)o1)N1CCCCCC1 | i | i | i | i | i | . | 38%* | i
S=c1[nH]nc(-c2cc(-c3ccccc3)n[nH]2)n1/N=C/C(Br)=C/c1ccccc1 | i | i | i | i | i | . | . | .
Cc1ccc(NC(=O)COC(=O)CNC(=O)c2ccc(Br)cc2)c(C)c1 | i | i | i | i | i | . | . | .
Cc1cccc(C)c1NC(=O)CC(NCCc1ccccc1)C(=O)O (stereo not drawn) | i | i | i | i | i | . | . | .
C=CCOc1ccc(/C=C2/C(=O)ON=C2C)cc1OC | i | i | i | 9.4* | i | 18%* | i | 16%*
CCOC(=O)C(=Cc1ccc(-n2ccnc2)cc1)C(=O)OCC | i | i | i | 13* | i | 18%* | i | i
Cn1cc([N+](=O)[O-])c(C(=O)N(Cc2ccccc2)Cc2ccccc2)n1 | i | i | i | i | i | . | . | .
N#Cc1nc(COc2ccccc2)oc1N1CCCC1 | i | i | i | i | i | . | . | .
CC(C)c1nnc(NC(=O)c2sc3ccccc3c2Cl)s1 | i | i | i | 4.8* | i | i | i | i
N#Cc1ccc(C2=NC(C(F)(F)F)(C(F)(F)F)c3c(n(Cc4ccco4)c(=O)[nH]c3=O)N2)cc1 | 37* | i | i | 6.1* | i | 13%* | i | 16%*
COc1ccc2oc(=N)c(C(=O)Nc3ccc(C)cc3)cc2c1 | i | i | i | i | i | . | . | .
COc1cc(F)ccc1S(=O)(=O)N1CCN(C23CC4CC(CC(C4)C2)C3)CC1 | i | i | i | i | i | . | . | .
O=C(Nc1ccc2cn[nH]c2c1)c1ccc(Cl)c(S(=O)(=O)N2CCOCC2)c1 | i | i | i | i | i | . | . | .
CC1CCc2ccccc2N1C(=O)c1cccs1 (stereo not drawn) | i | i | i | i | i | . | . | .
O=C(C1=C(O)C(=O)N(Cc2ccco2)C1c1cccc(Cl)c1)c1ccco1 (stereo not drawn) | i | i | i | i | i | i | i | i
Cc1cccc(NC2=NCC(=O)N2Cc2ccccc2)c1 | i | i | i | i | i | . | 32%* | i
CCOC(=O)c1ccc(OC)c(OC)c1Cl | i | i | i | i | i | . | . | .
COC(=O)c1nn(C23CC4CC(CC(C4)C2)C3)c2c1C(=O)N(c1ccc(Br)cc1)C2=O | i | i | i | 5.9* | i | 7.5%* | i | i
CC(C)(C)NCC(O)(c1ccc(Cl)cc1)c1ccc(Cl)cc1 | i | i | i | i | i | . | . | .
CC(NC(=O)C1CCCN1S(=O)(=O)c1cccc2cccnc12)c1ccccc1 (stereo not drawn) | i | i | i | i | i | . | . | .
O=C(CSc1ncn[nH]1)NCc1ccccc1Cl | i | i | i | i | i | . | . | .
